Microsomal CLint, half-life and IC50 data for six molecules are collected here from ChEMBL document CHEMBL2157866, “Virtual screening and computational optimization for the discovery of covalent prolyl oligopeptidase inhibitors with activity in human cells” (J Med Chem, 2012).

Data set [1] in a line: Intrinsic clearance in rat liver microsomes at 1 uM after 30 mins by LC-MSD method. Type of data set: ADME, Microsome. Particulars: read-out: CLH. The method in brief: (§1)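 Test compound at 1 μM in 0.1 M KH2PO4 pH 7.4 with liver microsomes (0.5618 mg/mL) at 37 °C. Reaction started with NADPH. Aliquots taken at 0, 10, 20 and 30 min and quenched into equal-volume acetonitrile. Samples centrifuged at 9000g, 4 °C, and supernatants analysed by LC-MSD.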
In general terms: Liver microsomes are vesicles of endoplasmic reticulum, rich in cytochrome P450 enzymes.

Data set [2] can be described thus: Half life in rat liver microsomes at 1 uM after 30 mins by LC-MSD method. Type of data set: ADME, Microsome. The method in brief:
as §1

Data set [3] is described as follows: Intrinsic clearance in human liver microsomes at 1 uM after 30 mins by LC-MSD method. Type of data set: ADME, Microsome. As to conditions: read-out: CLH. The method in brief: as §1
Data set [4] is described as follows: Half life in human liver microsomes at 1 uM after 30 mins by LC-MSD method. It is filed as ADME, Microsome. The method in brief: as §1
The next data set addresses T1, Prolyl endopeptidase FAP (Homo sapiens, UniProt Q12884).
T1 sequence (Q12884 whole entry): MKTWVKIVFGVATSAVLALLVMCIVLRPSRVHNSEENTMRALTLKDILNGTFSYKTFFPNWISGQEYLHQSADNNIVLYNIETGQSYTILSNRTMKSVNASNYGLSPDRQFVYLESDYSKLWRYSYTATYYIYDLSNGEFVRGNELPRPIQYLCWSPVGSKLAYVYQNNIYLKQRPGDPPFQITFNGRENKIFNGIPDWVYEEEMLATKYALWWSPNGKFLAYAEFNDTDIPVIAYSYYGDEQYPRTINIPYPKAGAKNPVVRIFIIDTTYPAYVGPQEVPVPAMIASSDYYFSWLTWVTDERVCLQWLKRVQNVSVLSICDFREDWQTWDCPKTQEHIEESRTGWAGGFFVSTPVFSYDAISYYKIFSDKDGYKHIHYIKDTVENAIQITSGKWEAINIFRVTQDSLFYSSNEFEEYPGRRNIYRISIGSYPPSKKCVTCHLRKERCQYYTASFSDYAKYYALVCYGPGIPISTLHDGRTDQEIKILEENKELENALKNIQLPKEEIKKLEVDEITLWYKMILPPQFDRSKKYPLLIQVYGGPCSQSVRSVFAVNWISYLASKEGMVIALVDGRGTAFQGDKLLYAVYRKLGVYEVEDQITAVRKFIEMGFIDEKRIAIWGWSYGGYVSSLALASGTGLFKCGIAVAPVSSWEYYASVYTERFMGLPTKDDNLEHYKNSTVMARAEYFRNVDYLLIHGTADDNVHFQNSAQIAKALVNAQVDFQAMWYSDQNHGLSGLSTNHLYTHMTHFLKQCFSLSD
The experiment in a line: Inhibition at human recombinant FAPalpha. The method in brief:
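Recombinant human FAPα diluted in PBS with 1 mg/mL BSA. Setup as for cell extracts: inhibitor preincubated 5–10 min at room temperature, then Z-Gly-Pro-AMC at 10 μM final. AMC fluorescence (ex/em 360/460 nm) recorded for 30 min at 37 °C.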

SMILES strings stand for the structures.

By half-life is commonly meant the time in which the quantity being followed falls by half. As for `O=C(NCc1ccccc1)c1ccccc1C(=O)N1CCCCC1`, the figures for the microsomal CLint at 1 µM in data set [1] and in data set [3] were 311 µL/min/mg and 89 µL/min/mg, respectively. The half-life at 1 µM in data set [2] is 4 min; in data set [4] it was 16 min.

By IC50 is commonly meant the concentration needed to halve the response being measured. As to `N#C[C@@H]1CCCN1C(=O)c1cccc2c1C(=O)N(Cc1ccccc1)C2`, the microsomal CLint at 1 µM in data set [1] came to 39 µL/min/mg; in data set [3], 13 µL/min/mg. Besides, the half-life at 1 µM in data set [2] is 35 min; in data set [4], 111 min. Further, the IC50 on Prolyl endopeptidase FAP was more than 100 µM.

For `N#C[C@@H]1CCCN1C(=O)c1ccccc1C(=O)NCc1ccccc1`, the microsomal CLint at 1 µM was 37 µL/min/mg in data set [1] and 44 µL/min/mg in data set [3]. The results for the half-life at 1 µM in data set [2] and in data set [4] were 38 min and 31 min, respectively. Also, at Prolyl endopeptidase FAP, the IC50 is more than 100 µM.

For the molecule `N#C[C@@H]1CS[C@H]2C[C@@H](NC(=O)OCc3ccccc3)C(=O)N12`, the microsomal CLint at 1 µM in data set [3] was 10 µL/min/mg. Moreover, the half-life at 1 µM in data set [4] turned out to be 134 min.

Consider `O=C(NCc1ccccc1)c1ccccc1C(=O)N1CCCC1`, for which the microsomal CLint at 1 µM in data set [1] amounted to 83 µL/min/mg; in data set [3], 25 µL/min/mg. The half-life at 1 µM turned out to be 17 min in data set [2] and 55 min in data set [4].

Regarding `O=C(c1cccc2c1C(=O)N(Cc1ccccc1)C2)N1CCCC1`, the microsomal CLint at 1 µM in data set [1] came out at 62 µL/min/mg; in data set [3], 14 µL/min/mg. Also, the half-life at 1 µM turned out to be 23 min in data set [2] and 98 min in data set [4]. Moreover, at Prolyl endopeptidase FAP, the half-inhibitory concentration (IC50) is more than 100 µM.
